Assay results reported in article PMC6560633 (Journal of the American Chemical Society, 2018).
Like-named read-outs stand apart in the source and are kept apart here.

Key:
[1] = Ligand protonation constants by pH-potentiometric titration; type: physicochemical; conditions: for log Ka1 / log Ka2 / log Ka3 / log Ka4: 25 °C, I = 0.1 M KCl; for existence of fully deprotonated ligand in solution: speciation
How it was run: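 Protonation constants came from pH-potentiometric titration at 25 °C in 0.1 M KCl. The fraction of each protonated or deprotonated ligand species in solution was calculated from the fitted constants using species distribution diagrams. Overall ligand basicity was taken as the sum of the log Ka values.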

[2] = Stability constants of Ca^2+ complexes by pH-potentiometry; type: binding; conditions: I = 0.1 M KCl; for log KCaL / pCa / log KCaHL: 25 °C; for log KʹCa (conditional stability constant): pH 7.4, 25 °C; for pCa: −log [M^2+]free, [M^2+] = 10^−6 M, [L] = 10^−5 M, pH 7.4; for log KCaHL: protonation constant of the Ca^2+ complex
[3] = Stability constants of Sr^2+ complexes by pH-potentiometry; type: binding; conditions: I = 0.1 M KCl; for log KʹSr (conditional stability constant): pH 7.4, 25 °C; for pSr: −log [M^2+]free, [M^2+] = 10^−6 M, [L] = 10^−5 M, pH 7.4
[4] = Stability constants of Ba^2+ complexes by pH-potentiometry; type: binding; conditions: for log KBaL / major species present in solution of Ba^2+ and ligand / log KBaH2L / log KBaHL / pBa: 25 °C; for log KBaL / log KʹBa (conditional stability constant) / major species present in solution of Ba^2+ and ligand / log KBaH2L / log KBaHL / pBa: I = 0.1 M KCl; for selectivity for Ba^2+ over Ca^2+ (ratio of pM values) / selectivity for Ba^2+ over Sr^2+ (ratio of pM values) / major species present in solution of Ba^2+ and ligand / pBa: pH 7.4; for log KʹBa (conditional stability constant): pH 7.4, 25 °C; for major species present in solution of Ba^2+ and ligand: [Ba^2+]tot = [L]tot = 1.0 mM; for log KBaH2L / log KBaHL: protonation constant of the Ba^2+ complex; for pBa: −log [M^2+]free, [M^2+] = 10^−6 M, [L] = 10^−5 M
[5] = Dissolution of BaSO4 suspension by ligand, GFAAS
How it was run: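 BaSO4 was formed in pH 8 NaHCO3 from Ba(NO3)2 (4.53 mM) and excess Na2SO4 (13.48 mM), then ligand (5 mM) was added at RT. Dissolved barium was measured by GFAAS after 10, 20 and 30 min. A second series used pH 11 […] buffer and was sampled at 5 and 30 min. Results are reported as percent of BaSO4 dissolved.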

[6] = Dissolution of crude barite ore in columns, ligand efficiency by GFAAS; conditions: barite 3 g, soak 1 h
[7] = I = 0.1 M KCl, cited from earlier work
[8] = cited from earlier work; for log KCaHL: protonation constant of the Ca^2+ complex
[9] = cited from earlier work; for log KSrHL: protonation constant of the Sr^2+ complex
[10] = Kinetic inertness: La^3+ transmetalation challenge of Ba–L complexes, UV-vis; type: physicochemical; conditions: 1000 equiv of La^3+, RT, pH 7.3
[11] = Stability of Ba^2+ complexes in the presence of hydroxyapatite, GFAAS; type: physicochemical; conditions: HAP suspension, pH 7.6 buffer, after 20 h; 1.1 equiv L, 1.0 equiv Ba^2+
[12] = cited from earlier work
[13] = protonation constant of the Sr^2+ complex, 25 °C
[14] = pH 8 NaHCO3, RT, ligand 5 mM, 30 min
[15] = I = 0.1 M KNO3, bracketed value

Row | SMILES | overall basicity (sum of log Ka values) [1] | log Ka1 [1] | log Ka2 [1] | log Ka3 [1] | log Ka4 [1] | log KCaL [2] | log KʹCa (conditional stability constant) [2] | log KSrL ([3]; 25 °C) | log KʹSr (conditional stability constant) [3] | log KSrHL [3, 13] | log KBaL [4] | log KʹBa (conditional stability constant) [4] | major species present in solution of Ba^2+ and ligand [4] | log KBaH2L [4] | pCa [2] | pSr ([3]; 25 °C) | selectivity for Ba^2+ over Ca^2+ (ratio of pM values) [4] [fold] | selectivity for Ba^2+ over Sr^2+ (ratio of pM values) [4] [fold] | pBa [4] | BaSO4 dissolved [5, 14] | other results
1 | O=C(O)c1cccc(CN2CCOCCOCCN(Cc3cccc(C(=O)O)n3)CCOCCOCC2)n1 [macropa] | 19.99 | 7.41 | 6.899 | 3.23(1) | 2.45(5) | 5.79(1) | 5.42 | 9.442(4) | 9.07 | 3.35(8) | 11.11(4) | 10.74 | ML species | 2.49(7) | 6.54 | 10.02 | 1.79 | 1.17 | 11.69 | complete dissolution | log Ka1 ([1]; listed as macropa^2−): 7.41(1); log Ka2 ([1]; listed as macropa^2−): 6.899(3); fraction of ligand fully deprotonated (L^2–) ([1]; pH 7.4): 43%; Ba^2+ bound by ligand ([4]; pH 4.0): 90%; Ba^2+ complexed by ligand ([4]; pH 5.1): 99%; log KBaHL [4]: 3.76(2); BaSO4 dissolved ([5]; pH 8 NaHCO3, RT, ligand 5 mM, 10 min): 78%; BaSO4 dissolved ([5]; pH 11 NaCO3 buffer, 5 min): > 95%; ligand efficiency (percent of ligand saturated with Ba^2+) ([6]; pH 8, ~48 mM ligand): 40%; ligand efficiency (percent of ligand saturated with Ba^2+) ([6]; pH 11, ~48 mM ligand): 40%; log Ka1 ([7]; parenthetic value): 7.41; log Ka2 ([7]; parenthetic value): 6.85; log Ka3 ([7]; parenthetic value): 3.32; log Ka4 ([7]; parenthetic value): 2.36; log Ka5 ([7]; parenthetic value): (1.69); log KCaL [8, 15]: 5.25; log KSrL [9, 15]: 9.57
2 | O=C([O-])c1cccc(CN2CCOCCOCCN(Cc3cccc(C(=O)[O-])n3)CCOCCOCC2)n1.[Ba+2] [Ba–macropa] | – | – | – | – | – | – | – | – | – | – | – | – | – | – | – | – | – | – | – | – | half-life (t½) of substitution of Ba^2+ with La^3+ [10]: 5.45 ± 0.20 min; Ba^2+ retained in the liquid phase (intact complex) [11]: 82%
3 | O=C(O)CN(CCN(CC(=O)O)CC(=O)O)CCN(CC(=O)O)CC(=O)O [DTPA, reference compound] | – | – | – | – | – | – | 7.63 | – | 5.53 | – | – | 4.63 | – | – | 8.59 | 6.61 | < 1 | < 1 | 6.15 | 40% | BaSO4 dissolved ([5]; pH 11 NaCO3 buffer, 5 min): nearly all; ligand efficiency (percent of ligand saturated with Ba^2+) ([6]; pH 8, ~48 mM ligand): 2%; ligand efficiency (percent of ligand saturated with Ba^2+) ([6]; pH 11, ~48 mM ligand): 17%; log Ka1 [7]: 10.34; log Ka2 [7]: 8.59; log Ka3 [7]: 4.25; log Ka4 [7]: 2.71; log Ka5 [7]: 2.18; log KCaL ([8]; I = 0.1 M KCl): 11.77; log KCaHL [8]: 6.10; log KSrL [9]: 9.68; log KSrHL [9]: 5.4; log KBaL [12]: 8.78; log KBaHL ([12]; protonation constant of the Ba^2+ complex): 5.34
4 | O=S(=O)(O)c1ccc(O)c2nc(CN3CCOCCOCCN(Cc4ccc5c(S(=O)(=O)O)ccc(O)c5n4)CCOCCOCC3)ccc12 [macroquin–SO3] | 32.14 | 9.34 | 9.43 | 6.75 | 6.62 | 6.04(8) | 3.19 | 8.62(2) | 5.64 | 8.34(4) | 10.44(6) | 8.76 | MH2L species | 7.80(2) | 6.01 | 6.70 | – | – | 9.72 | – | log Ka1 ([1]; listed as macroquin–SO3^4−): 9.34(4); log Ka2 ([1]; listed as macroquin–SO3^4−): 9.43(1); log Ka3 ([1]; listed as macroquin–SO3^4−): 6.75(4); log Ka4 ([1]; listed as macroquin–SO3^4−): 6.62(4); fraction of ligand as H2L^2– ([1]; pH 7.4): 78%; existence of fully deprotonated ligand in solution [1]: do not exist in solution below pH 8; log KCaHL [2]: 8.60(4); log KSrH2L [3, 13]: 6.920(3); log KBaHL [4]: 9.24(7)

Continued, in another order:

Row | overall basicity (sum of log Ka values) [1] | log Ka1 [1] | log Ka2 [1] | log Ka3 [1] | log Ka4 [1] | log KCaL [2] | log KʹCa (conditional stability constant) [2] | log KSrL ([3]; 25 °C) | log KʹSr (conditional stability constant) [3] | log KSrHL [3, 13] | log KBaL [4] | log KʹBa (conditional stability constant) [4] | major species present in solution of Ba^2+ and ligand [4] | log KBaH2L [4] | SMILES | pCa [2] | pSr ([3]; 25 °C) | selectivity for Ba^2+ over Ca^2+ (ratio of pM values) [4] [fold] | selectivity for Ba^2+ over Sr^2+ (ratio of pM values) [4] [fold] | pBa [4] | BaSO4 dissolved [5, 14] | other results
5 | 27.69 | 10.33 | 7.15 | 6.97 | 3.24(4) | 5.90(4) | 3.94 | 9.19(5) | 7.54 | 8.92(2) | 10.87(2) | 10.05 | MHL species | 3.28(2) | O=C(O)c1cccc(CN2CCOCCOCCN(Cc3ccc4cccc(O)c4n3)CCOCCOCC2)n1 [macropaquin] | 6.04 | 8.50 | – | – | 11.01 | 95% | log Ka1 ([1]; listed as macropaquin^2−): 10.33(4); log Ka2 ([1]; listed as macropaquin^2−): 7.15(3); log Ka3 ([1]; listed as macropaquin^2−): 6.97(2); fraction of ligand as monoprotonated species HL^– ([1]; pH 7.4): 56%; existence of fully deprotonated ligand in solution [1]: do not exist in solution below pH 8; log KCaHL [2]: 8.59(2); log KBaHL [4]: 9.76(2)
6 | – | – | – | – | – | – | 10.34 | – | 8.35 | – | – | 5.72 | – | – | O=C(O)CN1CCN(CC(=O)O)CCN(CC(=O)O)CCN(CC(=O)O)CC1 [DOTA, reference compound] | 11.29 | 9.30 | < 1 | < 1 | 6.76 | 40% | BaSO4 dissolved ([5]; pH 11 NaCO3 buffer, 30 min): 75%; log Ka1 [7]: 11.14; log Ka2 [7]: 9.69; log Ka3 [7]: 4.85; log Ka4 [7]: 3.95; log KCaHL ([8]; I = 0.1 M KCl): 3.60; log KSrHL ([9]; I = 0.1 M KCl): 4.52; log KBaL ([12]; I = 0.1 M KCl): 11.75
